# Measured values: ChEMBL document CHEMBL1221240, “An efficient one-pot synthesis of heterocycle-fused 1,2,3-triazole derivatives as anti-cancer agents” (Bioorg Med Chem Lett, 2010)
# Assays:
# Type in all cases: functional, cell-based
# [1] = tested on: HepG2; assay: Cytotoxicity against human HepG2 cells by MTT assay
# [2] = tested on: HL-60; assay: Cytotoxicity against human HL60 cells by MTT assay
# How it was run: (§1)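 In vitro MTT assay on human tumour cells: myeloid leukaemia K562 and HL-60, ovarian carcinoma Skov-3, epidermoid carcinoma A431, and lung adenocarcinoma A549. IC50 is the concentration that lowers optical density of treated cells by 50% relative to untreated cells. Values are means of three independent determinations.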
# [3] = tested on: A549; assay: Cytotoxicity against human A549 cells by MTT assay; how it was run: as §1
# [4] = tested on: SK-OV-3; assay: Cytotoxicity against human SKOV3 cells by MTT assay; how it was run: as §1
# [5] = tested on: K562; assay: Cytotoxicity against human K562 cells by MTT assay; how it was run: as §1
# [6] = tested on: A-431; assay: Cytotoxicity against human A431 cells by MTT assay; how it was run: as §1
compound,measurement,setting,value
Cc1ccc(C(=O)c2nnn3c2NCCC3)cc1,IC50,[1],> 200 µg/mL
same,IC50,[2],> 200 µg/mL
same,IC50,[3],> 200 µg/mL
same,IC50,[4],124 µg/mL
same,IC50,[5],1.5 µg/mL
same,IC50,[6],> 200 µg/mL
O=C(c1ccc(Cl)cc1)c1nnn2c1NCC2,IC50,[1],> 200 µg/mL
same,IC50,[2],> 200 µg/mL
same,IC50,[3],> 200 µg/mL
same,IC50,[4],> 200 µg/mL
same,IC50,[5],16.1 µg/mL
same,IC50,[6],57.6 µg/mL
Cc1ccc(C(=O)c2nnn3c2NCC3)cc1,IC50,[1],> 200 µg/mL
same,IC50,[2],> 200 µg/mL
same,IC50,[3],> 200 µg/mL
same,IC50,[4],> 200 µg/mL
same,IC50,[5],9.4 µg/mL
same,IC50,[6],> 200 µg/mL
O=C(c1ccc(Cl)cc1)c1nnn2c1OCC2,IC50,[1],> 200 µg/mL
same,IC50,[2],6.5 µg/mL
same,IC50,[3],42 µg/mL
same,IC50,[4],8.6 µg/mL
same,IC50,[5],> 200 µg/mL
same,IC50,[6],3.8 µg/mL
CC(=O)c1nnn2c1NCC2,IC50,[1],> 200 µg/mL
same,IC50,[2],> 200 µg/mL
same,IC50,[3],> 200 µg/mL
same,IC50,[4],> 200 µg/mL
same,IC50,[5],> 200 µg/mL
same,IC50,[6],> 200 µg/mL
COc1ccc(C(=O)c2nnn3c2OCC3)cc1,IC50,[1],> 200 µg/mL
same,IC50,[2],21.1 µg/mL
same,IC50,[3],58 µg/mL
same,IC50,[4],9.6 µg/mL
same,IC50,[5],1 µg/mL
same,IC50,[6],1.9 µg/mL
O=C(c1ccccc1)c1nnn2c1OCC2,IC50,[1],> 200 µg/mL
same,IC50,[2],17.2 µg/mL
same,IC50,[3],78 µg/mL
same,IC50,[4],66.1 µg/mL
same,IC50,[5],> 200 µg/mL
same,IC50,[6],10.8 µg/mL
O=C(c1ccc(Cl)cc1)c1nnn2c1NCCC2,IC50,[1],> 200 µg/mL
same,IC50,[2],> 200 µg/mL
same,IC50,[3],> 200 µg/mL
same,IC50,[4],> 200 µg/mL
same,IC50,[5],3.2 µg/mL
same,IC50,[6],> 200 µg/mL
COc1ccc(C(=O)c2nnn3c2NCC3)cc1,IC50,[1],> 200 µg/mL
same,IC50,[2],> 200 µg/mL
same,IC50,[3],> 200 µg/mL
same,IC50,[4],159 µg/mL
same,IC50,[5],2.8 µg/mL
same,IC50,[6],> 200 µg/mL
O=C(c1ccccc1)c1nnn2c1NCC2,IC50,[1],> 200 µg/mL
same,IC50,[2],> 200 µg/mL
same,IC50,[3],> 200 µg/mL
same,IC50,[4],> 200 µg/mL
same,IC50,[5],92 µg/mL
same,IC50,[6],> 200 µg/mL
COc1ccc(C(=O)c2nnn3c2NCCC3)cc1,IC50,[1],> 200 µg/mL
same,IC50,[2],> 200 µg/mL
same,IC50,[3],> 200 µg/mL
same,IC50,[4],190 µg/mL
same,IC50,[5],3.4 µg/mL
same,IC50,[6],64.4 µg/mL
O=C(c1ccccc1)c1nnn2c1NCCC2,IC50,[1],> 200 µg/mL
same,IC50,[2],> 200 µg/mL
same,IC50,[3],> 200 µg/mL
same,IC50,[4],> 200 µg/mL
same,IC50,[5],28.6 µg/mL
same,IC50,[6],> 200 µg/mL
Cc1ccc(C(=O)c2nnn3c2OCC3)cc1,IC50,[1],198 µg/mL
same,IC50,[2],13.7 µg/mL
same,IC50,[3],79 µg/mL
same,IC50,[4],8.5 µg/mL
same,IC50,[5],127 µg/mL
same,IC50,[6],12.7 µg/mL
